In PMC8548355 (Medicinal Chemistry Research, 2021):
≈ marks a conversion by molar mass, not a printed value.

Columns and labels:
VRSA VRS 4 = experiment: MIC against clinical VRSA isolate VRS 4; assay type: cell-based; details: Staphylococcus aureus, read-out: MIC against VRSA VRS 4
A. baumannii BAA 1605 = experiment: MIC by broth microdilution against A. baumannii BAA 1605; assay type: cell-based; details: Acinetobacter baumannii, BAA1605, read-out: MIC against A. baumannii BAA 1605
K. pneumoniae BAA 1705 = experiment: MIC by broth microdilution against K. pneumoniae BAA 1705; assay type: cell-based; details: Klebsiella pneumoniae, BAA1705, read-out: MIC against K. pneumoniae BAA 1705
VRSA VRS 1 = experiment: MIC against clinical VRSA isolate VRS 1; assay type: cell-based; details: Staphylococcus aureus, read-out: MIC against VRSA VRS 1
MRSA NRS 10194 = experiment: MIC against clinical MRSA isolate NRS 10194; assay type: cell-based; details: Staphylococcus aureus, MRSA|NRS10194, read-out: MIC against MRSA NRS 10194
E. coli ATCC 25922 = experiment: MIC by broth microdilution against E. coli ATCC 25922; assay type: cell-based; details: Escherichia coli, ATCC25922, read-out: MIC against E. coli ATCC 25922
MRSA NRS 10129 = experiment: MIC against clinical MRSA isolate NRS 10129; assay type: cell-based; details: Staphylococcus aureus, MRSA|NRS10129, read-out: MIC against MRSA NRS 10129
MRSA NRS 10119 = experiment: MIC against clinical MRSA isolate NRS 10119; assay type: cell-based; details: Staphylococcus aureus, MRSA|NRS10119, read-out: MIC against MRSA NRS 10119
MRSA NRS 10100 = experiment: MIC against clinical MRSA isolate NRS 10100; assay type: cell-based; details: Staphylococcus aureus, MRSA|NRS10100, read-out: MIC against MRSA NRS 10100
S. aureus ATCC 29213 [1] = experiment: Drug interaction of 22 with FDA-approved drugs, checkerboard method; assay type: cell-based, Staphylococcus aureus; details: for MIC of drug in the presence of “22” “B”: S. aureus ATCC 29213, checkerboard, in combination with 22; for MIC: Staphylococcus aureus, ATCC29213, 24 h, read-out: MIC (drug alone); for Inference (drug interaction): combination of 22 with the drug, S. aureus ATCC 29213
VRSA VRS 12 = experiment: MIC against clinical VRSA isolate VRS 12; assay type: cell-based; details: Staphylococcus aureus, read-out: MIC against VRSA VRS 12
MRSA NRS 10186 = experiment: MIC against clinical MRSA isolate NRS 10186; assay type: cell-based; details: Staphylococcus aureus, MRSA|NRS10186, read-out: MIC against MRSA NRS 10186
Vero cells (ATCC CCL-81) = experiment: Cell cytotoxicity assay; assay type: cell-based; details: CC50 Vero cells / MIC S. aureus ATCC 29213
MRSA NRS 10191 = experiment: MIC against clinical MRSA isolate NRS 10191; assay type: cell-based; details: Staphylococcus aureus, MRSA|NRS10191, read-out: MIC against MRSA NRS 10191
S. aureus ATCC 29213 [2] = experiment: MIC by broth microdilution against S. aureus ATCC 29213; assay type: cell-based, Staphylococcus aureus; details: Staphylococcus aureus, ATCC29213, read-out: MIC against S. aureus ATCC 29213, broth microdilution, 37 °C, 16–18 h
MRSA NRS 10192 = experiment: MIC against clinical MRSA isolate NRS 10192; assay type: cell-based; details: Staphylococcus aureus, MRSA|NRS10192, read-out: MIC against MRSA NRS 10192
MRSA NRS 10193 = experiment: MIC against clinical MRSA isolate NRS 10193; assay type: cell-based; details: Staphylococcus aureus, MRSA|NRS10193, read-out: MIC against MRSA NRS 10193
MRSA NRS 10198 = experiment: MIC against clinical MRSA isolate NRS 10198; assay type: cell-based; details: Staphylococcus aureus, MRSA|NRS10198, read-out: MIC against MRSA NRS 10198
[3] = system: clinical MDR S. aureus isolates (MRSA and VRSA); experiment: MIC against clinical MDR S. aureus isolates, whole panel; assay type: cell-based, Staphylococcus aureus; details: nine MRSA and three VRSA strains
S. aureus ATCC 29213 [4] = experiment: Time–kill kinetics; assay type: cell-based, Staphylococcus aureus; details: 24 h; for cfu reduction in time–kill kinetics: 10× MIC
Method in brief: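 Bacteria diluted to ~10^6 cfu/mL and exposed to test compound at 1× and 10× MIC, with controls, at 37 °C for 24 h. Samples taken at 1, 6 and 24 h, serially diluted ten-fold in PBS, and spread on MHA. Plates incubated at 37 °C for 24 h and colonies counted. Surviving cfu/mL plotted against time with and without compound.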

[5] = system: S. aureus ATCC 29213 pre-formed biofilm; experiment: Activity against pre-formed S. aureus biofilm; assay type: cell-based, Staphylococcus aureus; details: 10× MIC, 24 h treatment, S. aureus ATCC 29213, compared to comparators
Method in brief: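 Overnight culture in 1% TSB, shaken at 180 RPM at 37 °C, diluted 1:100 in fresh TSB. Biofilm grown statically for 48 h at 37 °C under an adhesive foil lid for low oxygen. Planktonic cells removed with three PBS (pH 7.4) rinses. Refilled with TSB containing test compound, 24 h at 37 °C. Washed, heat-fixed at 60 °C for 1 h, stained with 0.06% crystal violet for 10 min, eluted with 30% acetic acid, absorbance read at 600 nm.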

S. aureus = details: similar activity to 20–23; cited from earlier work

Compound | MIC (VRSA VRS 4) [mg/L] | MIC (A. baumannii BAA 1605) [mg/L] | MIC (K. pneumoniae BAA 1705) [mg/L] | MIC (VRSA VRS 1) [mg/L] | MIC (MRSA NRS 10194) [mg/L] | MIC (E. coli ATCC 25922) [mg/L] | MIC (MRSA NRS 10129) [mg/L] | MIC (MRSA NRS 10119) [mg/L] | MIC (MRSA NRS 10100) [mg/L] | MIC (S. aureus ATCC 29213 [1]) [mg/L] | MIC (VRSA VRS 12) [mg/L] | MIC (MRSA NRS 10186) [mg/L] | MIC (MRSA NRS 10191) [mg/L] | MIC (S. aureus ATCC 29213 [2]) [mg/L] | MIC (MRSA NRS 10192) [mg/L] | MIC (MRSA NRS 10193) [mg/L] | MIC (MRSA NRS 10198) [mg/L] | MIC against MRSA and VRSA isolates (range over the panel) [3] [mg/L] | other results
C[C@H]1COc2c(N3CCN(C)CC3)c(F)cc3c(=O)c(C(=O)O)cn1c23 [Levofloxacin, reference compound] | > 64 | 8 (≈ 22.1 µM) | 64 (≈ 177 µM) | 64 (≈ 177 µM) | 0.125 (≈ 0.346 µM) | 0.0156 (≈ 0.0432 µM) | 0.25 (≈ 0.692 µM) | 16 (≈ 44.3 µM) | 0.25 (≈ 0.692 µM) | 0.25 | 32 (≈ 88.6 µM) | 8 (≈ 22.1 µM) | 16 (≈ 44.3 µM) | 0.25 (≈ 0.692 µM) | 8 (≈ 22.1 µM) | 32 (≈ 88.6 µM) | 32 (≈ 88.6 µM) | – | MIC of drug in the presence of “22” “B” (S. aureus ATCC 29213 [1]): 0.25 mg/L; Inference (drug interaction) (S. aureus ATCC 29213 [1]): No interaction; Selectivity index with respect to S. aureus ATCC 29213 (SI) (Vero cells (ATCC CCL-81)): >400
O=C(Nc1ccc(Br)cc1)c1cc(Cl)ccc1O [Compound 25, 5-Chloro-N-(4ʹ-bromophenyl)-2-hydroxybenzamide] | 0.5 (≈ 1.53 µM) | > 64 | > 64 | 0.5 (≈ 1.53 µM) | 0.5 (≈ 1.53 µM) | > 64 | 0.5 (≈ 1.53 µM) | 0.25 (≈ 0.766 µM) | 0.5 (≈ 1.53 µM) | – | 0.5 (≈ 1.53 µM) | 0.5 (≈ 1.53 µM) | 0.5 (≈ 1.53 µM) | 0.5 (≈ 1.53 µM) | 0.5 (≈ 1.53 µM) | 0.5 (≈ 1.53 µM) | 0.5 (≈ 1.53 µM) | 0.25 to 0.5 | –
C[C@@H](O)[C@H]1C(=O)N2C(C(=O)O)=C(S[C@@H]3CN[C@H](C(=O)N(C)C)C3)[C@H](C)[C@H]12 [Meropenem, reference compound] | > 64 | – | – | > 64 | 4 (≈ 10.4 µM) | – | 16 (≈ 41.7 µM) | > 64 | 64 (≈ 167 µM) | 0.5 | 16 (≈ 41.7 µM) | 16 (≈ 41.7 µM) | > 64 | – | 32 (≈ 83.4 µM) | > 64 | > 64 | – | MIC of drug in the presence of “22” “B” (S. aureus ATCC 29213 [1]): 0.5 mg/L; Inference (drug interaction) (S. aureus ATCC 29213 [1]): No interaction
CN[C@H](CC(C)C)C(=O)N[C@H]1C(=O)N[C@@H](CC(N)=O)C(=O)N[C@H]2C(=O)N[C@H]3C(=O)N[C@H](C(=O)N[C@H](C(=O)O)c4cc(O)cc(O)c4-c4cc3ccc4O)[C@H](O)c3ccc(c(Cl)c3)Oc3cc2cc(c3O[C@@H]2O[C@H](CO)[C@@H](O)[C@H](O)[C@H]2O[C@H]2C[C@](C)(N)[C@H](O)[C@H](C)O2)Oc2ccc(cc2Cl)[C@H]1O [Vancomycin, reference compound] | > 64 | – | – | > 64 | 1 (≈ 0.69 µM) | – | 1 (≈ 0.69 µM) | 2 (≈ 1.38 µM) | 2 (≈ 1.38 µM) | 1 | > 64 | 1 (≈ 0.69 µM) | 2 (≈ 1.38 µM) | – | 2 (≈ 1.38 µM) | 2 (≈ 1.38 µM) | 2 (≈ 1.38 µM) | – | MIC of drug in the presence of “22” “B” (S. aureus ATCC 29213 [1]): 0.5 mg/L; Inference (drug interaction) (S. aureus ATCC 29213 [1]): No interaction; cfu reduction in time–kill kinetics (S. aureus ATCC 29213 [4]): ~ 9 log10 cfu/mL
O=C(Nc1ccc(Cl)c(C(F)(F)F)c1)c1cc(Cl)ccc1O [Compound 20, 5-Chloro-N-(4ʹ-chloro-3ʹ-(trifluoromethyl)phenyl)-2-hydroxybenzamide] | 0.25 (≈ 0.714 µM) | > 64 | > 64 | 0.5 (≈ 1.43 µM) | 0.5 (≈ 1.43 µM) | > 64 | 0.5 (≈ 1.43 µM) | 0.5 (≈ 1.43 µM) | 0.5 (≈ 1.43 µM) | – | 0.5 (≈ 1.43 µM) | 0.5 (≈ 1.43 µM) | 0.5 (≈ 1.43 µM) | 0.25 (≈ 0.714 µM) | 0.5 (≈ 1.43 µM) | 0.5 (≈ 1.43 µM) | 0.5 (≈ 1.43 µM) | 0.25 to 0.5 | –
O=C(Nc1ccc(Cl)cc1)c1cc(Cl)ccc1O [Compound 24, 5-Chloro-N-(4ʹ-chlorophenyl)-2-hydroxybenzamide] | 0.5 (≈ 1.77 µM) | > 64 | > 64 | 0.5 (≈ 1.77 µM) | 0.5 (≈ 1.77 µM) | > 64 | 0.5 (≈ 1.77 µM) | 0.25 (≈ 0.886 µM) | 0.5 (≈ 1.77 µM) | – | 0.5 (≈ 1.77 µM) | 0.5 (≈ 1.77 µM) | 0.5 (≈ 1.77 µM) | 0.5 (≈ 1.77 µM) | 0.5 (≈ 1.77 µM) | 0.5 (≈ 1.77 µM) | 0.5 (≈ 1.77 µM) | 0.25 to 0.5 | –
COc1cccc(OC)c1C(=O)N[C@@H]1C(=O)N2[C@@H]1SC(C)(C)[C@@H]2C(=O)O [Methicillin, reference compound] | > 64 | – | – | > 64 | 32 (≈ 84.1 µM) | – | 32 (≈ 84.1 µM) | > 64 | > 64 | – | > 64 | 64 (≈ 168 µM) | > 64 | – | > 64 | > 64 | > 64 | – | –
O=C(Nc1cccc(C(F)(F)F)c1)c1cc(Cl)ccc1O [Compound 23, 5-Chloro-N-(3ʹ-(trifluoromethyl)phenyl)-2-hydroxybenzamide] | – | > 64 | > 64 | – | – | > 64 | – | – | – | – | – | – | – | 0.5 (≈ 1.58 µM) | – | – | – | – | Selectivity index with respect to S. aureus ATCC 29213 (SI) (Vero cells (ATCC CCL-81)): <10
O=C(Nc1ccc(Br)c(C(F)(F)F)c1)c1cc(Cl)ccc1O [Compound 22, 5-Chloro-N-(4ʹ-bromo-3ʹ-(trifluoromethyl)phenyl)-2-hydroxybenzamide] | 0.0625 (≈ 0.158 µM) | > 64 | > 64 | 0.0312 (≈ 0.0791 µM) | 0.0625 (≈ 0.158 µM) | > 64 | 0.0625 (≈ 0.158 µM) | 0.0312 (≈ 0.0791 µM) | 0.0625 (≈ 0.158 µM) | 0.5 | 0.0625 (≈ 0.158 µM) | 0.0625 (≈ 0.158 µM) | 0.0625 (≈ 0.158 µM) | 0.25 (≈ 0.634 µM) | 0.0312 (≈ 0.0791 µM) | 0.0625 (≈ 0.158 µM) | 0.0625 (≈ 0.158 µM) | 0.031 to 0.062 | Type of killing in time–kill kinetics (in words) (S. aureus ATCC 29213 [4]; 1× and 10× MIC): concentration-dependent bactericidal activity; cfu reduction in time–kill kinetics (S. aureus ATCC 29213 [4]): ~ 8 log10 cfu/mL; Reduction in pre-formed biofilm [5]: more significant reduction (P < 0.0005)
O=C(Nc1ccc(Br)c(C(F)(F)F)c1)c1ccccc1O [Compound 21, N-(4ʹ-bromo-3ʹ-(trifluoromethyl)phenyl)-2-hydroxybenzamide] | – | > 64 | > 64 | – | – | > 64 | – | – | – | – | – | – | – | 0.5 (≈ 1.39 µM) | – | – | – | – | Selectivity index with respect to S. aureus ATCC 29213 (SI) (Vero cells (ATCC CCL-81)): <10
O=C(Nc1cc(C(F)(F)F)cc(C(F)(F)F)c1)c1cc(Cl)ccc1O [IMD0354, N-[3,5-Bis(trifluoromethyl)phenyl]-5-chloro-2-hydroxybenzamide] | – | – | – | – | – | – | – | – | – | – | – | – | – | – | – | – | – | – | MIC (reported) (S. aureus): 0.25 mg/L (≈ 0.652 µM)
